The values below come from paper PMC9713862 (ACS Omega, 2022).

Marks after values point to notes of the source that are not given here.

One data set has as its target apo-transferrin (apoTf) (Homo sapiens, UniProt P02787). Briefly: Stability assessment in apoTf solution. Format: in vitro ADME. The settings on record: 74 kBq/100 μL added to same volume of 0.2 mM apoTf in 200 mM sodium bicarbonate buffer pH 7.4 (ApoTf 0.1 mM), 37 °C, 5% CO2, RP-TLC, mean ± SD (n = 5). Put shortly:
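[67Ga]-labelled test compound was HPLC-purified and taken up in D-PBS(−). 74 kBq/100 μL was mixed with an equal volume of 0.2 mM (stock) apoTf in 200 mM sodium bicarbonate, pH 7.4. The mix was held at 37 °C under 5% CO2. At 3 and 24 h, 5 μL aliquots were analysed by RP-18 TLC in 0.1% aqueous TFA/MeCN with 0.1% TFA (2:3).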

The conditions of data set [1]: Ga complex with N3O3 configuration, 1.5 h; cited from earlier work.

Sequence of apo-transferrin (apoTf) (P02787 20-698): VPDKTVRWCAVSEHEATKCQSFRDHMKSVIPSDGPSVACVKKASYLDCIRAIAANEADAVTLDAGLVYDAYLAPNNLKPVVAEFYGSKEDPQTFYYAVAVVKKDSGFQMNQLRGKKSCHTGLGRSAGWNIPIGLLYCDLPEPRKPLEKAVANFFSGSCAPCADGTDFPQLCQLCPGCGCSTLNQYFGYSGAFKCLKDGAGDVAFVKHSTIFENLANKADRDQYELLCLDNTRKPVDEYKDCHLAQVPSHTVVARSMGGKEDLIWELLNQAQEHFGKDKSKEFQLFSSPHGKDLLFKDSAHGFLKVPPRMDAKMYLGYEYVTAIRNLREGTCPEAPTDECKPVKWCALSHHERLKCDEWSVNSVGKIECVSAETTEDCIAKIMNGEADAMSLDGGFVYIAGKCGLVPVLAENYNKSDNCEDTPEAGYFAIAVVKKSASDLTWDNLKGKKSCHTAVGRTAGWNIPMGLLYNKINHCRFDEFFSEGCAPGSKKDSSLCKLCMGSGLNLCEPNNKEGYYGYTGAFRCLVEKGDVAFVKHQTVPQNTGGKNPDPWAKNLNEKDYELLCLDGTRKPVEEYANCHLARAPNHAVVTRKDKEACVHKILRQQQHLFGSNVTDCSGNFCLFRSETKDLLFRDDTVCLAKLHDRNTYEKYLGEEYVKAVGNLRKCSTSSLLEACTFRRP

With `CCCCNC(=O)CN1CCN(CC(=O)[O-])CCN(CC(=O)[O-])CCN(CC(=O)[O-])CC1.[67Ga+3]` [[^67Ga]Ga-DO3AM^Bu], on apo-transferrin (apoTf), the “Stability of 67Ga-labeled model chelators, ApoTf (0.1 mM), 3 h” value (from here on “Stability … 3 h”) is recorded as 87.4 ± 0.5 ^b ^c and the “Stability of 67Ga-labeled model chelators, ApoTf (0.1 mM), 24 h” value (from here on “Stability … 24 h”) is 43.1 ± 1.1 ^b ^c.

In the case of `O=C([O-])CN1CCN(CC(=O)[O-])CCN(Cc2ccc([N+](=O)[O-])cc2)CCN(CC(=O)[O-])CC1.[67Ga+3]` [[^67Ga]Ga-p-NO2-Bn-DO3A], at apo-transferrin (apoTf), the “Stability … 3 h” value is reported as 93.8 ± 0.6 ^b and the “Stability … 24 h” value was 67.5 ± 0.6 ^b.

As for `O=C([O-])CN1CCN(CC(=O)[O-])CCN(CC(=O)[O-])C(Cc2ccc([N+](=O)[O-])cc2)CN(CC(=O)[O-])CC1.[67Ga+3]` (centres unmarked) [[^67Ga]Ga-p-NO2-Bn-DOTA (A)], at apo-transferrin (apoTf), the “Stability … 3 h” value was 95.1 ± 1.2 ^d ^e ^f and the “Stability … 24 h” value was 90.3 ± 0.7 ^c ^d ^e ^f.

`O=C(O)CN1CCOCCN(CC(=O)O)CCN(CC(=O)O)CC1` [oxo-DO3A]: in data set [1], the “Ga complex decomposed in human serum” value is reported as > 80%.

Take `CCCCNC(=O)CCC(C(=O)[O-])N1CCN(CC(=O)[O-])CCN(CC(=O)[O-])CCN(CC(=O)[O-])CC1.[67Ga+3]` (centres unmarked) [[^67Ga]Ga-DOTAGAM^Bu]: on apo-transferrin (apoTf), the “Stability … 3 h” value is 80.0 ± 1.3 ^b ^c ^d and the “Stability … 24 h” value was 27.5 ± 4.6 ^b ^c ^d.

As to `O=C([O-])CN1CCN(CC(=O)[O-])CCN(CC(=O)[O-])CCN(CC(=O)[O-])CC1.[67Ga+3]` [[^67Ga]Ga-DOTA, reference compound], on apo-transferrin (apoTf), the “Stability … 3 h” value is 96.4 ± 0.2 and the “Stability … 24 h” value amounted to 89.6 ± 0.5.
